14-3-3 Bad PPI = inhibitors of 14-3-3 zeta/Bad binding, primary screen, biochemical, TR-FRET, bovine 14-3-3 zeta. TR-FRET 14-3-3zeta/Dy647-pBad peptide displacement, 1 h. inhibition, % at 21.7 µM. actives 0.71% (n = 220,000);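 active = inhibition above about 70%, limit read from the data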;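 note: 0% = full 14-3-3 plus peptide FRET controls and 100% = background without 14-3-3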
WT yeast gro inh = growth inhibition of WT strain, primary screen, mitochondrial fusion inhibitor project, WT and mutant strains, chemical genetic; mitochondrial fusion phenotypic screen; inhibition, % at 10 µM; actives 2.1% (n = 190,000); AID 1362, 2008; in the data active = inhibition above about 58%; tested in S. cerevisiae
EBV gp42 inh = Epstein-Barr virus gp42 inhibitors, primary screen, biochemical, uHTS, fluorescence polarization | Glycoprotein 42 (Epstein-Barr virus (strain AG876)), Q1HVG2 | Fluorescence polarization binding assay, mP read-out | inhibition, % (tested at 21.74 µM) | actives 0.42% (n = 220,000) | AID 1085, 2008; in the data active = inhibition above about 50%
RBBP9 inhibitor = human RBBP9 inhibitors, primary screen, biochemical, fluorescence polarization, FP-Rh probe, HTS | recombinant RBBP9 | inhibition, % at 7.94 µM | actives 0.2% (n = 220,000);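 active = inhibition above the campaign mean of all tested compounds plus 3 SD, cut at about 14% in these data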;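 note: plate controls were DMSO wells with RBBP9 for no effect and wells lacking RBBP9 protein for full effect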
Target sequence (O75884 whole entry, looked up): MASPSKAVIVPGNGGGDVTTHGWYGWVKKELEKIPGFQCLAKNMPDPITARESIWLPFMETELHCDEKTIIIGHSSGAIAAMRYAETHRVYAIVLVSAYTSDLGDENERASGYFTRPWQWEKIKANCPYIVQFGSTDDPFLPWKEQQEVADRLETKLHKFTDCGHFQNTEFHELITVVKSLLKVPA
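Test system: recombinant human RBBP9; Timing: 30 min then 45 min, 25 °C; Detection: fluorescence polarization; Control set: RBBP9 with DMSO as uninhibited control, no-protein wells as full inhibition; Compound dosing: one concentration, 7.94 µM nominal, 0.794% DMSO; Probe or stimulus: FP-Rh activity-based probe, 375 nM before mixing.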
NCF1 inh = p47phox/p22phox peptide binding inhibitors, primary screen, biochemical, uHTS, NADPH oxidase regulatory subunit. Neutrophil cytosol factor 1 (Homo sapiens), P14598. fluorescence polarization, 2 h. inhibition, % at 24.7 µM. actives 0.53% (n = 220,000);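 note: 0% = p47phox with labelled peptide and 100% = labelled peptide alone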
Target sequence (P14598 whole entry, looked up): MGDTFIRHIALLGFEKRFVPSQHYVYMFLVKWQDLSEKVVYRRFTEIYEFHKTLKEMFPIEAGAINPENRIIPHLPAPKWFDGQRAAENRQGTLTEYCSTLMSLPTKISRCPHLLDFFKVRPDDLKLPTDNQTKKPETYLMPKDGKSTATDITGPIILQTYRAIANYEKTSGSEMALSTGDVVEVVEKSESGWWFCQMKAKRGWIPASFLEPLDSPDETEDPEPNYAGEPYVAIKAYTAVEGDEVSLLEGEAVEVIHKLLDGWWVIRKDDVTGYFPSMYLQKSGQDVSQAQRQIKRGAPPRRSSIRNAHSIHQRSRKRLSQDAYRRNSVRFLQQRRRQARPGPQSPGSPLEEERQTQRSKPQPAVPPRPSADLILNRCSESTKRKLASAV
eIF4E-4G inh = eIF4E–eIF4G protein interaction inhibitors, primary screen, biochemical, uHTS, TR-FRET, eIF4GI fragment | actives 0.37% (n = 220,000) | TR-FRET eIF4E-eIF4GI(517-606) binding, 2 h | Eukaryotic translation initiation factor 4E (Mus musculus) + Eukaryotic translation … | inhibition, % at 21.7 µM;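 note: 0% = full FRET control wells and 100% = background wells lacking eIF4GI fragment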
* marks the source's active call; other numbers are inactive results; . = no result given; [ ] = remark or other dose. A selection: hits, their analogues and other compounds. The true share with any hit is near 3.7%.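 Rule for the calls, unless noted: active = inhibition above about 30% (limit read from the data); inactive = the rest.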

SMILES	14-3-3 Bad PPI	WT yeast gro inh	EBV gp42 inh	RBBP9 inhibitor	NCF1 inh	eIF4E-4G inh
N#C/C(=C\c1ccc(-c2ccc(F)cc2)o1)C(=O)Nc1nc(-c2cccs2)cs1	14	2	12	1	-13	5
O=C(OCc1csc(-c2ccccc2)n1)c1cccs1	22	48	-85	-9	-10	-14
COc1cc(CN2CCCC(CO)(Cc3cccc(Cl)c3)C2)cc2c1OCO2 (stereo not drawn)	-13	23	-1	-5	-17	-1
Cn1c(CN2CCCCC2)nc2cc(NC(=O)c3ccc(Cl)cc3)ccc21	-3	70*	6	-9	-5	0
Cc1ccc(C(=O)COC(=O)c2ccc(O)cc2)cc1	-12	-7	1	-1	0	3
N#CCCN1CCN(C2=NC(=O)/C(=C\c3cccs3)S2)CC1	-28	-4	-1	0	-3	-1
O=C(c1ccc(Cn2c(=S)[nH]c3ccc(Br)cc3c2=O)cc1)N1CCN(C2CCCCC2)CC1	-20	73*	5	-4	-14	-3
CCOC(=O)N1CCC(NC(=O)C2CCN(C(=O)c3cc4sccc4n3CC)CC2)CC1	-1	.	-6	-7	-5	-2
NC(N)=NC1=NC(=O)C(Cc2ccccc2)S1 (stereo not drawn)	2	-8	1	-9	2	2
O=C1c2cccc3c([N+](=O)[O-])ccc(c23)C(=O)N1Cc1cccnc1	27	64*	123*	-1	5	12
O=C(NC1=NCCS1)c1ccc(Cl)c(S(=O)(=O)N2CCOCC2)c1	-2	17	-17	0	-2	1
CC(C)(C)N=C1NN=C(c2cc3ccccc3o2)CS1	-7	67*	-41	-1	-1	2
CCNC(=S)Nc1cccc(F)c1C	-4	9	9	1	3	0
CCN(CC)S(=O)(=O)c1cccc(C(=O)Nc2sc3c(c2C(N)=O)CCCC3)c1	-7	73*	-12	4	-6	3
Cn1nnnc1SCC(=O)c1ccc(Br)s1	6	12	-32	1	-13	-3
CCOCCCNC(=O)/C(C#N)=C/c1ccc([N+](=O)[O-])o1	-1	91*	7	-12	-12	10
C/C(CC1CC(C)OC1=O)=N\NC(N)=S (stereo not drawn)	-14	-3	-24	-8	-11	-4
O=C(c1ccco1)N1CCN(C(c2ccccc2)c2nnnn2Cc2cccs2)CC1 (stereo not drawn)	55	0	-8	-2	-7	1
C1=C(c2ccc(-c3ccccc3)cc2)Nc2ncnn2C1c1ccco1 (stereo not drawn)	-6	2	150*	8	-45	-10
Cc1nc2ccc(NC(=O)c3cncc(Br)c3)cc2s1	-2	.	-23	-1	-28	-3
O=C(COc1ccccc1F)NCc1ccc(-n2cccc2)cc1	-12	11	-23	1	-5	0
CC(Oc1ccc2oc3ccccc3c2c1)C(=O)NC12CC3CC(CC(C3)C1)C2 (stereo not drawn)	-6	67*	-15	2	-42	0
CC(C)C(C(=O)O)N1C(=O)/C(=C/C=C/c2ccco2)SC1=S (stereo not drawn)	71*[fluorescence artefact?]	8	6	0	-81	46*
Cc1ccc(S(=O)(=O)N2CCC(=O)N(C(COCc3ccc(C(F)(F)F)cc3)Cc3ccccc3)CC2)cc1 (stereo not drawn)	82*	11	-17	-3	7	1
CCOc1cc(CNc2ccc(N3CCCCC3)cc2)cc(Br)c1OCC(=O)NC(C)(C)C	-2	65*	-26	10	3	-1
SMILES	14-3-3 Bad PPI	WT yeast gro inh	EBV gp42 inh	RBBP9 inhibitor	NCF1 inh	eIF4E-4G inh
CCCCCCP(=O)(O)c1ccccc1	25	61*	2	-7	-10	-2
O=C(Oc1ccc2c(c1)O/C(=C\c1ccncc1)C2=O)c1cccs1	18	.	12	-1	4	1
CCC(C(=O)NC(C)CCc1ccco1)n1nc(C)n2c(cc3occc32)c1=O (stereo not drawn)	13	-13	-21	-6	-3	50*
N#CCOC(=O)/C=C/c1ccc2c(c1)OCO2	-6	-13	1	-8	-5	6
COC(=O)C1(Cc2ccc(O)c(CC3OC3(C)C)c2)OC(=O)C(O)=C1c1ccc(O)cc1 (stereo not drawn)	3	.	-8	.	-7	96*
Cc1ccc(Sc2ccc(CN3CCCC3)cc2[N+](=O)[O-])cc1	-7	46	3	-3	2	2
Cc1ccc(NC(=S)N(Cc2ccco2)C(C)c2cccs2)c(Cl)c1 (stereo not drawn)	0	66*	-12	-1	-2	-1
CCCCN1C(=O)/C(=C/C=C2\SCCN2C)SC1=S	-12	37	-273	2	54*	4
CSc1ccc(NC(=O)Nc2ccc(C(=O)NCC(=O)O)cc2)cc1	-11	.	2	-6	-22	17
CC(C)[C@@H]1CC[C@@H](C)c2c(-c3ccccc3)n[nH]c21	7	62*	18	5	0	0
CCC(C)NS(=O)(=O)c1ccc(NC(C)=O)cc1 (stereo not drawn)	-5	-24	-11	-1	-11	2
O=C(CCN1C(=O)c2ccccc2C1=O)C1=NN[C@@H]2C(=O)N(c3ccc4c(c3)OCCO4)C(=O)[C@H]12	0	.	-1	-6	-10	0
O=C(NNc1nc2c(F)cccc2s1)C1COc2ccccc2O1 (stereo not drawn)	-14	-12	-9	-6	-10	-5
O=C(N/N=C/c1ccccn1)c1[nH]c2ccc([N+](=O)[O-])cc2c1-c1ccccc1	-13	65*	4	0	-22	-1
Cc1ccc(NC(=S)NCc2ccc3c(c2)OCO3)cc1C	-22	61*	3	-1	-1	12
CC1=CC(=C(C#N)c2nc3ccccc3s2)C=C(C)N1Cc1ccco1	-10	0	157*	-2	-3	-9
Cc1ccc(C(=O)c2coc3ccc(O)c(Cl)c23)cc1	.	.	-14	0	6	.
COc1ccc(C)cc1N1C(=N)/C(=C2/Nc3ccccc3S2)C(c2ccccc2)C1=O (stereo not drawn)	-1	84*	0	-5	-16	7
CC(=O)Nc1cccc(C(=O)/C=C/c2ccc(C)cc2)c1	3	43	7	-9	-20	-1

High-throughput results: PubChem, several laboratories
